In article PMC3717159 (Investigational New Drugs, 2012):
pIC50: −log10 of the molar value.

Key:
[1] = biological target: MET phosphorylation in S114 xenograft tumors (Homo sapiens, UniProt P08581); assay: In vivo MET target inhibition in S114 xenograft tumors; set-up: species or system mouse
Procedure, shortened: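 Subcutaneous tumors from S114 cells (NIH3T3-derived murine line engineered to express human MET and HGF) in nude mice. Test compound in 10 % acacia, single oral dose. Dose response read 2 h post-dose (n = 8 per dose group, 4 studies pooled); 12 mg/kg time course over 24 h. Tumor phospho-MET measured by MSD ELISA relative to vehicle group, with pharmacokinetic analysis alongside.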

MKN45 xenograft = assay: Anti-tumor growth activity, xenograft model; format: in vivo, mouse; settings: MKN45, very high MET gene amplification, oral
Procedure, shortened: (§1)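 Xenografts were grown in athymic or CD-1 nude mice. Test compound was formulated in 10 % acacia and given orally twice daily without interruption. Tumour growth was compared with a vehicle-treated control group.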

ALK = ALK (Homo sapiens, UniProt Q9UM73); assay: Biochemical screening against 442 kinases
Sequence of ALK (Q9UM73 19-1620): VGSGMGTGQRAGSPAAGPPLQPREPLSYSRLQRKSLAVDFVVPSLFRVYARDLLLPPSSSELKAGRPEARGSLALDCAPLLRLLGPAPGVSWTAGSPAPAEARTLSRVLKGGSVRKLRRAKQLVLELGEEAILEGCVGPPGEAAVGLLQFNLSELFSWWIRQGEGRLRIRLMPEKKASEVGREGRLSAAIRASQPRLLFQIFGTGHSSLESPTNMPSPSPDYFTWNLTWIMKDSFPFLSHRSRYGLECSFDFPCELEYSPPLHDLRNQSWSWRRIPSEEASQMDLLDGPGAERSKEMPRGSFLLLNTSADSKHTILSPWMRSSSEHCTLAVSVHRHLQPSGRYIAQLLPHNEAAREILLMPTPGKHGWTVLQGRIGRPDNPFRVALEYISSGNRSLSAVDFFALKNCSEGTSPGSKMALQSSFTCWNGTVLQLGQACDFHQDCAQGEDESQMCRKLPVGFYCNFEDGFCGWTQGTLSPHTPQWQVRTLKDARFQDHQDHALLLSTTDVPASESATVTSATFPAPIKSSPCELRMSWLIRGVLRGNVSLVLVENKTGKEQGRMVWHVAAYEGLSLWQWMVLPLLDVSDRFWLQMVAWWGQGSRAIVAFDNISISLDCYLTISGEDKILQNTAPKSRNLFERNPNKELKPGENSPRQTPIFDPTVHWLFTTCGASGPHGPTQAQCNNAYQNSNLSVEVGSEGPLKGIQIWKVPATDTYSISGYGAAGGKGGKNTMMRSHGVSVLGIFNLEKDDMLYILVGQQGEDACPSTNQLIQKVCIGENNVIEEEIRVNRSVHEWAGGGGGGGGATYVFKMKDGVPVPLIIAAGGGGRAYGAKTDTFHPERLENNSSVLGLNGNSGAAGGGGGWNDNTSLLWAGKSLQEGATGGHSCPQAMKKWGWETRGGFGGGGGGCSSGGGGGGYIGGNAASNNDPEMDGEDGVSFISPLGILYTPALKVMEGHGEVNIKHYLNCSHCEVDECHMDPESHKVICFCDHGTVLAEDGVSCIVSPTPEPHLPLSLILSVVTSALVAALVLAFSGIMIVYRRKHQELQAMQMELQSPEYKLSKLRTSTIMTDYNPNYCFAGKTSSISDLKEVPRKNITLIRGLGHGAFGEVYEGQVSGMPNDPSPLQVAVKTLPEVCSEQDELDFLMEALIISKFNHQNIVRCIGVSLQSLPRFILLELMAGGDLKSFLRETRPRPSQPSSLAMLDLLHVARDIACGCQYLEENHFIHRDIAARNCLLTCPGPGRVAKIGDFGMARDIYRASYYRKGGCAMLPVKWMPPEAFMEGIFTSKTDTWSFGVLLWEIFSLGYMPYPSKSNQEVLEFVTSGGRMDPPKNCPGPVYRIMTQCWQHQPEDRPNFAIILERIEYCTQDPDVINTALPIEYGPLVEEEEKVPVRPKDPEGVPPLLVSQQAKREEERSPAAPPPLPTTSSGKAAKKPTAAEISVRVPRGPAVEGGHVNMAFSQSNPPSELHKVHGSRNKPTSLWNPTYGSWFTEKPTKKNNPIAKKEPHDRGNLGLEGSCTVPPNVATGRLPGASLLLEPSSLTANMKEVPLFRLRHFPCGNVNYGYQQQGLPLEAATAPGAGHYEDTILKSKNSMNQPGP

DU145 cells = assay: HGF induced cell scattering assay; format: cell-based; settings: 0.01–10 μM, HGF 20 ng/ml, 48 h, colony counts
Procedure, shortened: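 DU145 cells (2 × 10^3/well) were plated on poly-D-lysine and given test compound (0.4 % DMSO), then immediately human HGF (20 ng/ml). After 48 h at 37 °C, cells were fixed in 2 % formaldehyde and stained with Alexa488-phalloidin plus propidium iodide. Colonies (≥ 4 cells) were counted by laser-scanning microplate cytometry.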

U-87MG xenograft = assay: Anti-tumor growth activity, xenograft model; format: in vivo, mouse; settings: MET autocrine model, oral
Procedure, shortened: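 U-87MG xenografts were grown in nude mice. Test compound in 10 % acacia was given orally twice daily, either continuously or intermittently. The 5/2 schedule (5 dosing days, 2 off) ran for 4 cycles; the 9/5 schedule (9 dosing days, 5 off) ran for 2 cycles. Tumour growth was compared with vehicle controls.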

HT29 xenograft = assay: Anti-tumor growth activity, xenograft model; format: in vivo, mouse; settings: HT29, co-express MET and MST1R, oral
Procedure, shortened: as §1

H441 xenograft = assay: Anti-tumor growth activity, xenograft model; format: in vivo, mouse; settings: H441, MET over-expression, oral
Procedure, shortened: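 H441 xenografts were grown in nude mice. Test compound in 10 % acacia was given orally twice daily, either continuously or on intermittent schedules. The 5/2 schedule (5 dosing days, 2 drug-free days) ran for 6 cycles; the 9/5 schedule (9 dosing days, 5 drug-free days) ran for 3 cycles. Tumour growth was compared with vehicle controls.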

human MET kinase domain [2] = biological target: T1, human MET kinase domain (Homo sapiens, UniProt P08581); assay: MET kinase radiometric filter-binding assay; format: biochemical; settings: versus ATP
T1 sequence (P08581 1078-1345 limits assumed): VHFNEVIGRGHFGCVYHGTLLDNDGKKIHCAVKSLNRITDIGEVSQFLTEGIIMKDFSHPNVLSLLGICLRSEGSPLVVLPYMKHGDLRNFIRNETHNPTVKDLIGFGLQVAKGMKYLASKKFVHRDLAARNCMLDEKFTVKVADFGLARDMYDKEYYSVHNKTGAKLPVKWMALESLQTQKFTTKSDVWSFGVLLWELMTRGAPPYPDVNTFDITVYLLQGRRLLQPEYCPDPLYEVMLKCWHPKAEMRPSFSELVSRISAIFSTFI

MV4-11 xenograft = assay: Anti-tumor growth activity, xenograft model; format: in vivo, mouse; settings: MV4-11, FLT3-activating mutation, oral
Procedure, shortened: (§2)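 Nude mice (athymic or CD-1) carried H1299 orthotopic tumours or MV4-11 xenografts. Test compound was formulated in 10 % acacia and given orally.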

[3] = Pharmacokinetics in non-human primate; settings: in vivo, oral
LTK = LTK (Homo sapiens, UniProt P29376); assay: Biochemical screening against 442 kinases
Sequence of LTK (P29376 17-864): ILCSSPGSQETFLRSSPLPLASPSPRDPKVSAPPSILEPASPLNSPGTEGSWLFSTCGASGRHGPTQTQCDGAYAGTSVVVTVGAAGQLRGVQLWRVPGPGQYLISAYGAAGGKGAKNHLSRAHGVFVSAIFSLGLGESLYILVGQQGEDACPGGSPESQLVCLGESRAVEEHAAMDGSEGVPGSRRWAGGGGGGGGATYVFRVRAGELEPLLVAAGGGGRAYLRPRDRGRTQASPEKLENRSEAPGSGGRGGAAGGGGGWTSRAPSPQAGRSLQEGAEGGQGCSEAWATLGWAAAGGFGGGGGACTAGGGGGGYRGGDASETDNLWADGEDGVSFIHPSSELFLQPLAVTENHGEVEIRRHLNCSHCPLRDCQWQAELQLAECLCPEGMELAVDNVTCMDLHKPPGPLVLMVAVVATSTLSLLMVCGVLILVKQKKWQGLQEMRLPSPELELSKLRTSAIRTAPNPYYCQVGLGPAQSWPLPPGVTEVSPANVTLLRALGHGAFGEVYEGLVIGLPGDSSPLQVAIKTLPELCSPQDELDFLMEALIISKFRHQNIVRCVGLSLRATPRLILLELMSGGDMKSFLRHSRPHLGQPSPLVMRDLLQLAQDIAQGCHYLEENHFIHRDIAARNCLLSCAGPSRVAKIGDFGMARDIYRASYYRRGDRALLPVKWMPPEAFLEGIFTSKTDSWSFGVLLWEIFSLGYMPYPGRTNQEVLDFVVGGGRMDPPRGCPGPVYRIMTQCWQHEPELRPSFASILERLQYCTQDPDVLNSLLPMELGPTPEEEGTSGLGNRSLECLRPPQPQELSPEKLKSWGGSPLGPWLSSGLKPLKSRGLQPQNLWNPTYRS

MV4-11 cells = assay: In vitro anti-proliferative activity for MV4-11 cells; format: cell-based; settings: Homo sapiens, MV4-11, read-out: in vitro anti-proliferative activity IC50
H1993 xenograft = assay: Anti-tumor growth activity, xenograft model; format: in vivo, mouse; settings: H1993, co-express MET and MST1R, oral
Procedure, shortened: as §1

Pharmacokinetics in mice = settings: mouse, in vivo, oral
U-87MG xenograft tumors = assay: Multiplexed immunofluorescence tumor tissue imaging of U-87MG xenograft tumors; format: in vivo, mouse; settings: 12 mg/kg once daily, 28 days, vs vehicle
Procedure, shortened: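 Mice bearing U-87MG xenografts received test compound orally (10 % acacia) at 1.3 or 12 mg/kg once daily for 28 days, or vehicle. Tumours were then excised and fixed in Zinc-Tris. One panel stained […], CD31, Ki67 and TUNEL; the other stained Hoechst, CD31, GLUT1 and smooth muscle actin. Staining was quantified by imaging.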

H1299 orthotopic model = assay: Anti-tumor growth activity, orthotopic model of NSCLC; format: in vivo, mouse; settings: AXL over-expression, oral
Procedure, shortened: as §2

KP4 xenograft = assay: Anti-tumor growth activity, xenograft model; format: in vivo, mouse; settings: KP4, MET autocrine model, oral
Procedure, shortened: as §1

human MET kinase domain [4] = biological target: T1, human MET kinase domain; assay: MET kinase spin column assay; format: biochemical; settings: from Koff
[5] = S114 xenograft, 2 h after dose, oral, 4 studies
[6] = S114 xenograft, plasma concentration, 2 h after dose

Sequence of MET phosphorylation in S114 xenograft tumors (P08581 25-1390): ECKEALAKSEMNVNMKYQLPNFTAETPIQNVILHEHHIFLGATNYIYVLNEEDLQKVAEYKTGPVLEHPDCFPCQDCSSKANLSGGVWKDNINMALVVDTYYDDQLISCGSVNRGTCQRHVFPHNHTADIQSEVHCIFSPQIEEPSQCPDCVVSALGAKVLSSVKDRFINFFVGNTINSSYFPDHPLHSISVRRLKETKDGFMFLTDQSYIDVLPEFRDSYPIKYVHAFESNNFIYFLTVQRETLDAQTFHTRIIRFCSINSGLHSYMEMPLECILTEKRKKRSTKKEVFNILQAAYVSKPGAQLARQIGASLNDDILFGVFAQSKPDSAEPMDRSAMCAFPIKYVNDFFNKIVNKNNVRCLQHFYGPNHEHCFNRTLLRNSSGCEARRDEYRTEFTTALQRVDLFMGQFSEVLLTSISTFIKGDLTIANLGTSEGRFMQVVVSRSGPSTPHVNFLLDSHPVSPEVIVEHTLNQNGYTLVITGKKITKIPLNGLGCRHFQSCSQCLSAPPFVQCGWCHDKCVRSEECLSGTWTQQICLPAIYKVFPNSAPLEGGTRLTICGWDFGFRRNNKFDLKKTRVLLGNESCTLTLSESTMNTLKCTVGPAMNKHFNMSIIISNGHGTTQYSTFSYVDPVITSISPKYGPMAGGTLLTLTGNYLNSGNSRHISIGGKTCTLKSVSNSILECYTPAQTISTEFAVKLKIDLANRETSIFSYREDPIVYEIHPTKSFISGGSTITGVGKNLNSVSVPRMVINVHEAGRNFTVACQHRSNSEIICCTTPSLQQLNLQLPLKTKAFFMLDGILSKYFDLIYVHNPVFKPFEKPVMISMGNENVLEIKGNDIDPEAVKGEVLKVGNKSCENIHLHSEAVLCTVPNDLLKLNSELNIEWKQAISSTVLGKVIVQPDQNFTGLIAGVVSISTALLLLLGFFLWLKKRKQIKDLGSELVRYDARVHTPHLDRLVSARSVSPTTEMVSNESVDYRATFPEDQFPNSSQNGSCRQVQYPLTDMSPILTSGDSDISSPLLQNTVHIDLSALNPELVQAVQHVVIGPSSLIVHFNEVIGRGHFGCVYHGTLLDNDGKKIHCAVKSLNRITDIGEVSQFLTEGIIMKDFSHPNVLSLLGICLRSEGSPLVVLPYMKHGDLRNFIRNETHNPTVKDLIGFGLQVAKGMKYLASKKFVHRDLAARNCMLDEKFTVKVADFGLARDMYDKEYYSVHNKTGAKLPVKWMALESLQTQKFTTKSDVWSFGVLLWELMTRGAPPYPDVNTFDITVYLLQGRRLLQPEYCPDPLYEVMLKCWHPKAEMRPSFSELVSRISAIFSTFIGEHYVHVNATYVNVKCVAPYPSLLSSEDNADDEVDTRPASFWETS

Cc1ccc(C(=O)Nc2ccc(Oc3cc4cnn(C)c4cc3-c3cn[nH]c3)c(F)c2)c(=O)n1-c1ccc(F)cc1 [LY2801653, N-(3-fluoro-4-{[1-methyl-6-(1H-pyrazol-4-yl)-1H-indazol-5 yl]oxy}phenyl)-1-(4-fluorophenyl)-6-methyl-2-oxo-1,2-dihydropyridine-3-carboxamide]
p-MET inhibition in tumors by 16 h ([1]; S114 xenograft, 12 mg/kg oral, 16 h): no p-MET inhibition was observed | inhibition of p-MET ([1]; S114 xenograft, 12 mg/kg oral, at 2 h and maintained up to 8 h): Ninety-five percent | composite TED50 (50 % target inhibition dose) [1, 5]: 1.2 mg/kg | composite TED90 (90 % target inhibition dose) [1, 5]: 7.4 mg/kg | inhibition of MET phosphorylation ([1]; S114 xenograft, 2 h post-treatment, single 50-mg/kg dose, oral): 98% | TEC50 (the concentration that inhibited 50 % MET phosphorylation) [1, 6]: 0.2 µM | TEC90 (the concentration that inhibited 90 % MET phosphorylation) [1, 6]: 2 µM | inhibition at 12 mg/kg ([1]; mouse, po, read-out: inhibition of p-MET): 95% | anti-tumor growth effect (MKN45 xenograft): significant anti-tumor growth effect | activity against ALK (ALK): does not have significant activity | effect on HGF-induced DU-145 cell scattering (DU145 cells): completely blocked | anti-tumor growth effect (U-87MG xenograft): significant anti-tumor growth effect | tumor activity in xenograft model (HT29 xenograft): demonstrates tumor activity | anti-tumor growth effect (H441 xenograft): significant anti-tumor growth effect | mode of inhibition (human MET kinase domain [2]): competitive | in vivo anti-tumor growth activity (MV4-11 xenograft): in vivo anti-tumor growth activity | half-life [3]: 14.3 h | activity against LTK (LTK): does not have significant activity | pIC50 (MV4-11 cells): 8.40 | tumor activity in xenograft model (H1993 xenograft): demonstrates tumor activity | half-life (Pharmacokinetics in mice): 2.9 h | GLUT1 expression (U-87MG xenograft tumors): decrease in GLUT1 expression | apoptotic area (U-87MG xenograft tumors): significantly reduced apoptotic area | pericyte coverage of vessels (U-87MG xenograft tumors): increase in pericyte coverage of vessels | in vivo anti-tumor growth activity (H1299 orthotopic model): in vivo anti-tumor growth activity | anti-tumor growth effect (KP4 xenograft): significant anti-tumor growth effect | half-life (t1/2) (human MET kinase domain [4]): 8.75 h
